Activity calls are given as the source filed them. The rule behind the calls is not given here.
System: HCT-116
Test: Antiproliferative activity against human HCT116 cells at 25 uM after 48 hrs by MTT assay
Type: functional, cell-based
Conditions: not given
In short: (§1)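 Single-point screen at 25 µM in HCT116, SW620 and LOVO cells. Cells seeded at 10^4 cells/ml in DMEM + 10% FBS and left to adhere overnight at 37 °C, 5% CO2. MTT read 48 h after dosing with 0.1% DMSO as the negative control. Inhibition % = (1 − OD treated/OD control) × 100; mean ± SD of three measurements.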

| Structure (SMILES) | Activity |
| --- | --- |
| COc1ccc(-c2nc(C(=O)NCC(=O)NO)cc3c2[nH]c2ccccc23)cc1 | Active |
| COc1ccc(-c2nc(C(=O)NCCC(=O)NO)cc3c2[nH]c2ccccc23)cc1 | Active |
| O=C(CCCCNC(=O)c1cc2c(cn1)[nH]c1ccccc12)NO | inactive |
| Cc1nc(C(=O)NCCCC(=O)NO)cc2c1[nH]c1ccccc12 | inactive |
| O=C(CNC(=O)c1cc2c(cn1)[nH]c1ccccc12)NO | inactive |
| COc1ccc(-c2nc(C(=O)NCCCCCC(=O)NO)cc3c2[nH]c2ccccc23)cc1 | Active |

System: SW480
Test: Antiproliferative activity against human SW480 cells assessed as cell viability after 48 hrs by MTT assay
Type: functional, cell-based
Conditions: SW480, 48 h

| Structure (SMILES) | IC50 [µM] |
| --- | --- |
| COc1ccc(-c2nc(NC(=O)NCCCCCC(=O)NO)cc3c4ccccc4n(C)c23)cc1 | > 12.5 |
| COc1ccc(-c2nc(NC(=O)NCC(=O)NO)cc3c2[nH]c2ccccc23)cc1 | 10.1 |
| COc1ccc(-c2nc(NC(=O)NCCCCCC(=O)NO)cc3c2[nH]c2ccccc23)cc1 | 5.09 |
| COc1ccc(-c2nc(NC(=O)NCC(=O)NO)cc3c4ccccc4n(C)c23)cc1 | 9.81 |
| COc1ccc(-c2nc(NC(=O)NCCCCC(=O)NO)cc3c4ccccc4n(C)c23)cc1 | 5.8 |
| COc1ccc(-c2nc(C(=O)NCC(=O)NO)cc3c2[nH]c2ccccc23)cc1 | 10.5 |
| COc1ccc(-c2nc(C(=O)NCCC(=O)NO)cc3c2[nH]c2ccccc23)cc1 | 11.2 |
| COc1ccc(-c2nc(C(=O)NCCCCCC(=O)NO)cc3c2[nH]c2ccccc23)cc1 | 9.83 |
| COc1ccc(-c2nc(NC(=O)NCCC(=O)NO)cc3c4ccccc4n(C)c23)cc1 | 4.4 |

System: LoVo
Test: Antiproliferative activity against human LoVo cells at 25 uM after 48 hrs by MTT assay
Type: functional, cell-based
Conditions: not given
In short: as §1

| Structure (SMILES) | Activity |
| --- | --- |
| COc1ccc(-c2nc(C(=O)NCC(=O)NO)cc3c2[nH]c2ccccc23)cc1 | Active |
| COc1ccc(-c2nc(C(=O)NCCC(=O)NO)cc3c2[nH]c2ccccc23)cc1 | Active |
| O=C(CCCCNC(=O)c1cc2c(cn1)[nH]c1ccccc12)NO | inactive |
| Cc1nc(C(=O)NCCCC(=O)NO)cc2c1[nH]c1ccccc12 | inactive |
| O=C(CNC(=O)c1cc2c(cn1)[nH]c1ccccc12)NO | inactive |
| COc1ccc(-c2nc(C(=O)NCCCCCC(=O)NO)cc3c2[nH]c2ccccc23)cc1 | Active |

System: not listed separately
Test: Antiproliferative activity against human SW620 cells assessed as cell viability after 48 hrs by MTT assay
Type: functional, cell-based
Conditions: SW-620, 48 h

| Structure (SMILES) | IC50 [µM] |
| --- | --- |
| COc1ccc(-c2nc(NC(=O)NCCCCCC(=O)NO)cc3c4ccccc4n(C)c23)cc1 | 9.53 |
| COc1ccc(-c2nc(NC(=O)NCC(=O)NO)cc3c2[nH]c2ccccc23)cc1 | 7.12 |
| COc1ccc(-c2nc(NC(=O)NCCCCCC(=O)NO)cc3c2[nH]c2ccccc23)cc1 | 6.25 |
| COc1ccc(-c2nc(NC(=O)NCC(=O)NO)cc3c4ccccc4n(C)c23)cc1 | 8.36 |
| COc1ccc(-c2nc(NC(=O)NCCCCC(=O)NO)cc3c4ccccc4n(C)c23)cc1 | 5.09 |
| COc1ccc(-c2nc(C(=O)NCC(=O)NO)cc3c2[nH]c2ccccc23)cc1 | 6.92 |
| COc1ccc(-c2nc(C(=O)NCCC(=O)NO)cc3c2[nH]c2ccccc23)cc1 | 6.73 |
| COc1ccc(-c2nc(C(=O)NCCCCCC(=O)NO)cc3c2[nH]c2ccccc23)cc1 | 8.06 |
| COc1ccc(-c2nc(NC(=O)NCCC(=O)NO)cc3c4ccccc4n(C)c23)cc1 | 5.02 |

System: SW-620
Test: Antiproliferative activity against human SW620 cells at 25 uM after 48 hrs by MTT assay
Type: functional, cell-based
Conditions: not given
In short: as §1

| Structure (SMILES) | Activity |
| --- | --- |
| COc1ccc(-c2nc(C(=O)NCC(=O)NO)cc3c2[nH]c2ccccc23)cc1 | Active |
| COc1ccc(-c2nc(C(=O)NCCC(=O)NO)cc3c2[nH]c2ccccc23)cc1 | Active |
| O=C(CCCCNC(=O)c1cc2c(cn1)[nH]c1ccccc12)NO | inactive |
| Cc1nc(C(=O)NCCCC(=O)NO)cc2c1[nH]c1ccccc12 | inactive |
| O=C(CNC(=O)c1cc2c(cn1)[nH]c1ccccc12)NO | inactive |
| COc1ccc(-c2nc(C(=O)NCCCCCC(=O)NO)cc3c2[nH]c2ccccc23)cc1 | Active |

System: not listed separately
Test: Antiproliferative activity against human HCT116 cells assessed as cell viability after 48 hrs by MTT assay
Type: functional, cell-based, HCT-116
Conditions: Homo sapiens, HCT-116, 48 h

| Structure (SMILES) | IC50 [µM] |
| --- | --- |
| COc1ccc(-c2nc(NC(=O)NCCCCCC(=O)NO)cc3c4ccccc4n(C)c23)cc1 | 8.76 |
| COc1ccc(-c2nc(NC(=O)NCC(=O)NO)cc3c2[nH]c2ccccc23)cc1 | 8.52 |
| COc1ccc(-c2nc(NC(=O)NCCCCCC(=O)NO)cc3c2[nH]c2ccccc23)cc1 | 4.84 |
| COc1ccc(-c2nc(NC(=O)NCC(=O)NO)cc3c4ccccc4n(C)c23)cc1 | 9.3 |
| COc1ccc(-c2nc(NC(=O)NCCCCC(=O)NO)cc3c4ccccc4n(C)c23)cc1 | 3.87 |
| COc1ccc(-c2nc(C(=O)NCC(=O)NO)cc3c2[nH]c2ccccc23)cc1 | > 12.5 |
| COc1ccc(-c2nc(C(=O)NCCC(=O)NO)cc3c2[nH]c2ccccc23)cc1 | 8.64 |
| COc1ccc(-c2nc(C(=O)NCCCCCC(=O)NO)cc3c2[nH]c2ccccc23)cc1 | 7.16 |
| COc1ccc(-c2nc(NC(=O)NCCC(=O)NO)cc3c4ccccc4n(C)c23)cc1 | 4.27 |

System: LoVo
Test: Antiproliferative activity against human LoVo cells assessed as cell viability after 48 hrs by MTT assay
Type: functional, cell-based
Conditions: not given

| Structure (SMILES) | IC50 [µM] |
| --- | --- |
| COc1ccc(-c2nc(NC(=O)NCCCCCC(=O)NO)cc3c4ccccc4n(C)c23)cc1 | > 12.5 |
| COc1ccc(-c2nc(NC(=O)NCC(=O)NO)cc3c2[nH]c2ccccc23)cc1 | 9.36 |
| COc1ccc(-c2nc(NC(=O)NCCCCCC(=O)NO)cc3c2[nH]c2ccccc23)cc1 | 7.34 |
| COc1ccc(-c2nc(NC(=O)NCC(=O)NO)cc3c4ccccc4n(C)c23)cc1 | > 12.5 |
| COc1ccc(-c2nc(NC(=O)NCCCCC(=O)NO)cc3c4ccccc4n(C)c23)cc1 | 6.24 |
| COc1ccc(-c2nc(C(=O)NCC(=O)NO)cc3c2[nH]c2ccccc23)cc1 | > 12.5 |
| COc1ccc(-c2nc(C(=O)NCCC(=O)NO)cc3c2[nH]c2ccccc23)cc1 | 9.01 |
| COc1ccc(-c2nc(C(=O)NCCCCCC(=O)NO)cc3c2[nH]c2ccccc23)cc1 | 7.9 |
| COc1ccc(-c2nc(NC(=O)NCCC(=O)NO)cc3c4ccccc4n(C)c23)cc1 | 5.66 |

Target: Histone deacetylase
Test: Inhibition of HDAC in human HeLa cell nuclear extract using Boc-Lys (Ac)-AMC as substrate after 60 mins by fluorometric analysis
Type: cell-based
Conditions: not given

| Structure (SMILES) | IC50 [µM] |
| --- | --- |
| COc1ccc(-c2nc(NC(=O)NCCCCCC(=O)NO)cc3c4ccccc4n(C)c23)cc1 | 1.05 |
| COc1ccc(-c2nc(NC(=O)NCC(=O)NO)cc3c2[nH]c2ccccc23)cc1 | 2.24 |
| COc1ccc(-c2nc(NC(=O)NCCCCCC(=O)NO)cc3c2[nH]c2ccccc23)cc1 | 0.82 |
| COc1ccc(-c2nc(NC(=O)NCC(=O)NO)cc3c4ccccc4n(C)c23)cc1 | 3.16 |
| COc1ccc(-c2nc(NC(=O)NCCCCC(=O)NO)cc3c4ccccc4n(C)c23)cc1 | 0.86 |
| COc1ccc(-c2nc(C(=O)NCC(=O)NO)cc3c2[nH]c2ccccc23)cc1 | 3.02 |
| COc1ccc(-c2nc(C(=O)NCCC(=O)NO)cc3c2[nH]c2ccccc23)cc1 | 1.31 |
| O=C(CCCCNC(=O)c1cc2c(cn1)[nH]c1ccccc12)NO | 1.43 |
| Cc1nc(C(=O)NCCCC(=O)NO)cc2c1[nH]c1ccccc12 | 1.21 |
| O=C(CNC(=O)c1cc2c(cn1)[nH]c1ccccc12)NO | 6.17 |
| COc1ccc(-c2nc(C(=O)NCCCCCC(=O)NO)cc3c2[nH]c2ccccc23)cc1 | 1.17 |
| COc1ccc(-c2nc(NC(=O)NCCC(=O)NO)cc3c4ccccc4n(C)c23)cc1 | 1.33 |
